Several values for one entry are separate records, joined by “and”; a condition that tells them apart may be missing. Equal entries are not always repeated.

Data on two compounds can be found in ChEMBL document CHEMBL1124794, “Synthesis, chemistry, and antineoplastic activity of alpha-halopyridinium salts: potential pyridone prodrugs of acylated vinylogous carbinolamine tumor inhibitors” (J Med Chem, 1990).

Data set [1] can be described thus: Effect of phosphate buffer on carbamate hydrolysis in acetonitrile-water at the concentration of 0.01 M on pH 7.4, 25 degree C. It is filed as ADME. In a few lines:
(§1)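 Bis-carbamate in acetonitrile–water (1:1), 25 ± 0.1 °C. Citrate buffer at pH 3.0 or phosphate buffer at pH 7.4, at 0.01, 0.025 or 0.05 M, ionic strength 0.136 (KCl). Kinetics followed by HPLC as the decrease in bis-carbamate peak area. The regression slope of ln(area0/areat) vs time gave pseudo-first-order kobs. Duplicates averaged.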

Data set [2] can be described thus: In vivo activity against murine M5076 tumor system at the dose of 100 mg/kg, activity expressed as %T/C; 10/10. It is filed as functional, Mus musculus. An outline of the steps:
(§2)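 M5076: ascitic fluid with ca. 10^6 cells inoculated ip into CD2F1 mice. Dosing started 24 h after inoculation and was then given every 4 days for four doses in total, from solutions or suspensions made fresh each day. Toxicity day survivors were scored on day 5. Body weight difference is day 14 minus day 1. %T/C is based on median survival time versus controls.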

Data set [3] relates to P388. As to the kind of experiment: In vivo activity against P388 Lymphocytic Leukemia in CD2F1 mice at the dose of 100 mg/kg, activity expressed as TDS; 5/6. It is filed as functional, Mus musculus. In a few lines:
(§3)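 CD2F1 mice were inoculated with ascitic fluid holding ca. 10^6 P388 cells. Drug was given daily from 24 h after inoculation, from solutions or suspensions made fresh each day, some as a saline suspension. TDS is survivors/initial animals on day 5. BWD is body weight on day 5 minus day 1. %T/C compares median survival of treated and control mice.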

The test system of data set [4] is P388. As to the kind of experiment: In vivo activity against P388 Lymphocytic Leukemia in CD2F1 mice at the dose of 400 mg/kg, activity expressed as body weight difference; T-C. It is filed as functional, Mus musculus. In a few lines: as §3
Data set [5] relates to L1210. Description: In vivo activity against murine L1210 tumor system at the dose of 60mg/kg, activity expressed as %T/C. It is filed as functional, Mus musculus. In a few lines: (§4)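 L1210 lymphocytic leukemia: ascitic fluid with ca. 10^6 cells injected ip into CD2F1 mice. Dosing started 24 h after inoculation and was repeated daily for five doses in total, from solutions or suspensions made fresh each day. Toxicity day survivors were scored on day 5. Body weight difference is day 5 minus day 1. %T/C is based on median survival time versus controls.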

Data set [6] in a line: In vivo activity against murine M5076 tumor system at the dose of 166.7 mg/kg, activity expressed as TDS; 4/10. The format is functional, Mus musculus. An outline of the steps: as §2
Data set [7] in a line: In vivo activity against murine M5076 tumor system at the dose of 21.6 mg/kg, activity expressed as TDS; 10/10. It is filed as functional, Mus musculus. An outline of the steps: as §2
A short description of data set [8]: Half life at the pH 10.0. The settings on record: buffer. The format is ADME. In a few lines: (§5)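 Bis-carbamate in acetonitrile–water (1:1; buffer added to a 0.5 mg/mL acetonitrile solution), 0.05 M buffer, ionic strength 0.136 (KCl), 25 ± 0.1 °C. Buffers: phosphate pH 2.0; citrate pH 3.0–3.5; succinate pH 4.0; acetate pH 5.0; phosphate pH 6.0–8.0; borate pH 9.0; carbonate pH 10.0. HPLC bis-carbamate peak-area loss, ln(area0/areat) vs time slope = kobs. Duplicates averaged.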

The test system of data set [9] is L1210. As to the kind of experiment: In vivo activity against murine L1210 tumor system at the dose of 166.7 mg/kg, activity expressed as %T/C. The format is functional, Mus musculus. In a few lines: as §4
The nature of data set [10]: Half life at the buffer concentration of 0.01 M. The format is ADME. An outline of the steps:
as §1

Data set [11] in a line: Effect of pH on carbamate hydrolysis in 0.05 M buffer concentration at the pH 3.5, 25 degree C. It is filed as ADME. An outline of the steps:
as §5

Data set [12] is described as follows: Half life at the pH 4.0. It is filed as ADME. The note with it: buffer. In a few lines:
as §5

The nature of data set [13]: Half life at the concentration of 0.05 M. The format is ADME.
A short description of data set [14]: In vivo activity against murine M5076 tumor system at the dose of 100 mg/kg, activity expressed as body weight difference; T-C. The format is functional, Mus musculus. In a few lines:
as §2

The nature of data set [15]: In vivo activity against murine M5076 tumor system at the dose of 36 mg/kg, activity expressed as KE. The format is functional, Mus musculus. In a few lines:
as §2

Data set [16] is described as follows: In vivo activity against murine M5076 tumor system at the dose of 36 mg/kg, activity expressed as TDS; 10/10. It is filed as functional, Mus musculus. In a few lines: as §2
Data set [17] is described as follows: Effect of phosphate buffer on the hydrolysis of alpha Fluoropyridinium Moity at the concentration of 0.05M, pH 6.5, 25 degree C. It is filed as ADME. In a few lines:
(§6)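 α-Fluoropyridinium hydrolysis to pyridone in phosphate buffer at 0.02, 0.05 or 0.10 M, pH 6.5 or 8.0, ionic strength […] °C. Pyridinium UV absorbance maximum followed with time to give pseudo-first-order kobs and half-life.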

The nature of data set [18]: Effect of pH on the hydrolysis of pyridinium Moity in 0.05 M buffer concentration at the pH 7.4. It is filed as ADME. In a few lines: (§7)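 Pyridinium salt in 0.05 M phosphate buffer, pH 6.0–8.0 (set by pH meter), ionic strength 0.25 M, 25 °C. Decrease in the pyridinium UV absorbance maximum followed over time to give pseudo-first-order kobs and half-life.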
Data set [19] in a line: Effect of Ionic strength (0.10 M NaCl)on the hydrolysis of pyridinium Moity in 0.02 M buffer concentration, pH 7.4,25 degree C. The format is ADME. An outline of the steps: (§8)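 Pyridinium salt in 0.02 M phosphate buffer, pH 7.4, 25 °C, with NaCl varied 0.10–1.0 M. Loss of the pyridinium chromophore's UV absorbance maximum (conversion to pyridone) followed over time. Pseudo-first-order kobs and half-life derived from that decay.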

Data set [20] can be described thus: Half life at the ionic strength 0.10 M NaCl. The format is ADME. In a few lines: as §8
The nature of data set [21]: Half life at the ionic strength 1.0 M NaCl. It is filed as ADME. An outline of the steps:
as §8

The test system of another data set is MX1. As to the kind of experiment: In vivo activity against murine MX-1 tumor system at the dose of 75 mg/kg, activity expressed as %T/C. It is filed as functional, Mus musculus.
Data set [22] can be described thus: Effect of pH on the hydrolysis of pyridinium Moity in 0.05 M buffer concentration at the pH 6.5. The format is ADME. An outline of the steps:
as §7

Data set [23] has as its system L1210. Description: In vivo activity against murine L1210 tumor system at the dose of 50 mg/kg, activity expressed as %T/C. It is filed as functional, Mus musculus. An outline of the steps:
as §4

Data set [24] has as its system L1210. Description: In vivo activity against murine L1210 tumor system at the dose of 25 mg/kg, activity expressed as body weight difference. The format is functional, Mus musculus. An outline of the steps:
as §4

Data set [25] in a line: In vivo activity against murine M5076 tumor system at the dose of 25 mg/kg, activity expressed as body weight difference. It is filed as functional, Mus musculus. In a few lines:
as §2

Data set [26] is described as follows: Half life at the buffer concentration of 0.10 M. It is filed as ADME. An outline of the steps:
as §6

The nature of data set [27]: Half life at the concentration of 0.02 M. It is filed as ADME.
Data set [28] is described as follows: In vivo activity against murine M5076 tumor system at the dose of 50 mg/kg, activity expressed as body weight difference. The format is functional, Mus musculus.
Data set [29] in a line: Effect of pH on the hydrolysis of pyridinium Moity in 0.05 M buffer concentration at the pH 8.0. The format is ADME. An outline of the steps:
as §7

Data set [30] is described as follows: Half life at the pH 7.0. It is filed as ADME. The settings on record: buffer. In a few lines: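 Pyridinium-to-pyridone hydrolysis in 0.05 M phosphate buffer, ionic strength 0.25 M, 25 °C. pH set by meter. Loss of the pyridinium UV absorption maximum was followed over time to give pseudo-first-order k_obs and half-life.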
Data set [31] relates to P388. Description: In vivo activity against P388 Lymphocytic Leukemia in CD2F1 mice at the dose of mg/kg, activity expressed as KE. It is filed as functional, Mus musculus.
Data set [32] concerns P388. Description: In vivo activity against P388 Lymphocytic Leukemia in CD2F1 mice at the dose of 50 mg/kg, activity expressed as body weight difference. It is filed as functional, Mus musculus. An outline of the steps: as §3

The term T/C denotes the result in the treated group divided by that in the control group, in per cent. What is called half-life is how long it takes for the measured level to halve. Take `CC(C)NC(=O)OCc1c(COC(=O)NC(C)C)c(-c2ccn(C)c(=O)c2)n2c1CCC2`: the K obs in data set [1] was 0.0133 min⁻¹; in data set [11], 0.0214 min⁻¹. Besides, the TDS is listed as 10 in data set [2]; 5 in the data set with P388 [3]; 4 in data set [6]; 10 in data set [7]; 10 in [16]. Also, the BWD in the data set with P388 [4] is given as -1 g; in [14] it was -1.3 g. In addition, the T/C in the data set on L1210 [5] stood at 141%; in the data set with L1210 [9] it was 110%. The half-life in data set [8] amounted to 52.3 min; in data set [12], 46.7 min; in [13], 22.8 min. Also, the T1/2 in data set [10] was 19.86 min and 52.31 min. This compound yielded a KE in data set [15] of -1.69.

Consider `CC(C)NC(=O)OCc1c(COC(=O)NC(C)C)c(-c2cc[n+](C)c(F)c2)n2c1CCC2.[I-]`, for which the K obs in data set [17] worked out at 0.0072 min⁻¹; in [18] it was 0.0337 min⁻¹; in data set [19] it was 0.024 min⁻¹; in [22], 0.0153 min⁻¹; in data set [29], 0.052 min⁻¹. Further, the half-life in data set [20] stood at 29.1 min; in [21] it was 99.1 min; in data set [27] it was 133 min; in data set [30] it was 33.8 min. Besides, the T/C in the data set on MX1 turned out to be 34%; with L1210 [23], 118%. In addition, the BWD in the data set with L1210 [24] was 0.6 g; in data set [25] it was 0.4 g; in [28], 1.4 g; with P388 [32], -0.8 g. Further, in data set [26], the T1/2 was 50.3 min and 19.25 min. The compound further yielded a KE in the data set on P388 [31] of 1.25.
